Screening data as filed in PubChem.
The list is not random: actives were taken first. Their share in the collection is about 2.9%.
TCR CD3 inh – inhibitors of human TCR-CD3 interaction, primary screen, biochemical, fluorescence, TAMRA-labeled TCR probe | T-cell receptor (TCR) | actives 0.37% (n = 360,000) | inhibition, % at 9.4 µM | AID 651800, 2012; in the data active means inhibition above about 19%;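 further: recombinant mutant TCR 2C K166C tagged with TAMRA read by polarization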
HTRA1 inh – HTRA1 serine protease inhibitors, primary screen, biochemical, fluorescence polarization, HTS | actives 0.5% (n = 340,000) | inhibition, % at 5.96 µM | recombinant HTRA1, FP-rhodamine activity-based probe | Q92743 | AID 504803, 2011; in the data active means inhibition above about 36%
ATG4B inhibitor – ATG4B protease inhibitors, primary screen, biochemical, fluorescence, uHTS. Cysteine protease ATG4B (Homo sapiens), Q9Y4P1. ATG4B cleavage of LC3-PLA2, NBD-HPC fluorescence, 1 h. inhibition, % at 8.33 µM. actives 0.51% (n = 340,000); in the data active means inhibition above about 40%
SIAE primary – human SIAE inhibitors, primary screen, biochemical, fluorescence polarization, FP-Rh probe, 1536-well HTS; Sialate O-acetylesterase (Homo sapiens), Q9HAT2; SIAE FP-Rh probe binding; inhibition, % at 9.66 µM; actives 0.69% (n = 370,000);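 active means inhibition above a cutoff: mean of compounds within the control limits plus 3 SD of those, cut at about 17% in these data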
Target sequence (Q9HAT2 whole entry, looked up): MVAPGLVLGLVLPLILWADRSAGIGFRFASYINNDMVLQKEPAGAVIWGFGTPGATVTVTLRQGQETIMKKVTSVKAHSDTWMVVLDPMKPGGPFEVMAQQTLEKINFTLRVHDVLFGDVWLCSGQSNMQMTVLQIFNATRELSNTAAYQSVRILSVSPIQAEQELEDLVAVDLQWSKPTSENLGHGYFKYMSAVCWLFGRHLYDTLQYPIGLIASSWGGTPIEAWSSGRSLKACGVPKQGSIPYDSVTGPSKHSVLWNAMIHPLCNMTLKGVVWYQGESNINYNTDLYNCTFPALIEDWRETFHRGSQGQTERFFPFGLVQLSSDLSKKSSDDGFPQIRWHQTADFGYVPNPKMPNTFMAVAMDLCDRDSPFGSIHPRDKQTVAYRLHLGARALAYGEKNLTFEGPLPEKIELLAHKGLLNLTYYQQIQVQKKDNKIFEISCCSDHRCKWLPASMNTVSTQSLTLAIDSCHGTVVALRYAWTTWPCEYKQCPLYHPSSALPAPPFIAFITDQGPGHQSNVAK
PRMT1 inh – PRMT1 methyltransferase inhibitors, primary screen, biochemical, fluorescence polarization; AID 652257, 2013; inhibition, % at 2.79 µM; recombinant PRMT1, activity-based probe fluorescence polarization; actives 1.3% (n = 370,000);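 active means inhibition above about 21% made by adding two undisclosed values, limit read from the data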
ABHD4 inh – ABHD4 inhibitors, primary screen, biochemical, fluorescence polarization, mouse. purified mABHD4, FP-Rh probe fluorescence polarization. inhibition, % at 8.92 µM. actives 0.54% (n = 370,000);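 active means inhibition exceeding the mean over every tested compound plus 3 SD, cut at about 30% in these data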
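System: mouse ABHD4 enzyme, wild type / Medium: HEPES pH 7.0, NaCl, Pluronic buffer / Reagent: FP-Rh activity-based fluorescent probe / Control set: S159A mutant high control, sample median low control / Detection: fluorescence polarization with parallel and perpendicular emission, 525/598 nm / Schedule: 45 min + 60 min at 25 °C / Compound dosing: 8.92 µM, single dose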
PRMT1 confirm – PRMT1 methyltransferase inhibitors, confirmation, biochemical, fluorescence polarization, triplicate | shares compounds with PRMT1 inh | recombinant His-PRMT1, activity-based probe fluorescence polarization | inhibition, % at 2.79 µM | actives 42% (n = 3,300) | AID 687036, 2013;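 active means mean inhibition across replicates above the hit cutoff derived for the earlier primary screen, cut at about 22% in these data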
A number is an active result; i = inactive; nt = not tested or not shown.

SMILES	TCR CD3 inh	HTRA1 inh	ATG4B inhibitor	SIAE primary	PRMT1 inh	ABHD4 inh	PRMT1 confirm
O=C(Nc1nccs1)C1(C(=O)C2CC2)CC(c2ccccn2)=NO1 (configuration not stated)	nt	nt	nt	i	i	i	nt
N#Cc1ccc2c(=O)n(-c3ccccc3)sc2c1	i	i	nt	i	78	i	95
Cc1c(NC(=S)N/N=C\c2ccccc2O)c(=O)n(-c2ccccc2)n1C	i	i	i	i	i	i	nt
Cc1ccc2cc(CN(Cc3ccc4c(c3)OCO4)Cc3nnnn3Cc3ccco3)c(=O)[nH]c2c1C	i	i	i	i	60.5	i	i
Cc1ccc(/C=N/n2cc(-c3ccccc3)[nH]c2=S)s1	i	i	i	i	28	i	i
O=C(CC(Nc1cccc(Cl)c1Cl)C(=O)OCC(=O)c1cccs1)c1ccccc1 (configuration not stated)	i	i	i	i	i	i	nt
CC(C)(C)c1ccc(NC(=O)COC(=O)c2ccc3ncsc3c2)cc1	i	i	i	i	i	i	nt
CC(=O)c1cccc(N=c2scc(-c3ccc(S(=O)(=O)N4CCOCC4)cc3)n2CCO)c1	i	i	i	i	69	i	i
Cc1c(Cl)cccc1NC(CC(=O)c1ccccc1)C(=O)O (configuration not stated)	i	i	i	i	34.8	i	i
COc1ccc(C(c2nnnn2C(C)(C)C)N2CCN(c3nc4ccccc4s3)CC2)cc1OC (configuration not stated)	i	i	i	i	i	i	nt
O=c1[nH]c2cc(Br)c(Br)nc2[nH]1	nt	nt	nt	i	i	i	nt
COc1ccccc1C(=O)NC1CCCCN(Cc2ccc(OC(F)(F)F)cc2)C1=O (configuration not stated)	nt	nt	nt	i	i	i	nt
CC(=O)Nc1ccc2c(=O)n(-c3ccccc3)sc2c1	i	i	nt	i	86	i	91
CCOC(=O)[C@]12CCC=C1N(Cc1ccc(Cl)cc1Cl)C(=O)[C@H](CC(=O)NCc1ccc(C)o1)C2	i	nt	nt	i	35.2	i	i
CC(C)CC1=NN2C(=N)/C(=C\c3coc4ccccc4c3=O)C(=O)N=C2S1	i	i	i	i	34	i	48
O=C(NCCc1ccc(F)cc1)c1ccc2c(c1)ncn2C1CCCCC1	nt	nt	nt	i	i	i	nt
Cc1sc2nc(SCC(=O)Nc3ccc(Cl)c(C(=O)O)c3)[nH]c(=O)c2c1C	i	i	i	i	i	i	nt
C=CCN1[C@@H](C)COc2cccc(N3CCCC3)c2S1(=O)=O	nt	nt	nt	i	i	i	nt
Nc1[nH]n(-c2ccccc2)c(=O)c1N=Nc1ccccc1	i	i	i	i	i	i	nt
Cc1[nH]c(C)c(S(=O)(=O)NCc2ccc(F)cc2)c1C(=O)N1CCCCC1	i	i	i	i	i	i	nt
O=C(Nn1c(O)c(C=C2N=c3ccccc3=N2)sc1=S)c1ccccc1Cl	i	i	i	i	36.8	i	i
NS(=O)(=O)c1ccc(CCNC2CC(=O)N(CCc3ccccc3)C2=O)cc1 (configuration not stated)	i	i	i	i	33.7	i	i
Cc1cc2cc(C(c3nnnn3Cc3ccco3)N3CCCCC3)c(=O)[nH]c2cc1C (configuration not stated)	i	i	i	i	30.1	i	i
CCCCN=Cc1sc2ccc(OCC)cc2c1O	i	i	i	i	30.2	i	31.6
O=C(N/N=C/C=C\c1ccccc1[N+](=O)[O-])c1ccccn1	i	i	i	i	i	i	nt
SMILES	TCR CD3 inh	HTRA1 inh	ATG4B inhibitor	SIAE primary	PRMT1 inh	ABHD4 inh	PRMT1 confirm
C/C(C/C(C)=C1/SC(=S)NC1=O)=C1\SC(=S)NC1=O	i	i	68	i	40	i	24
O=C(/C=C(\Nc1ccc(Cl)c(C(F)(F)F)c1)c1ccccc1)c1ccccc1	i	nt	nt	i	i	i	nt
COc1ccccc1-c1cccc([C@@H]2C[C@H]3[C@H](CON3C)CN2Cc2ccccc2)c1	i	i	i	i	i	i	nt
Cc1nn(CC(=O)N2CCN(C(=O)c3ccco3)CC2)c(C)c1[N+](=O)[O-]	i	i	i	i	i	i	nt
COc1cccc(-c2cc3nc(-c4ccco4)cc(N4CCN(C(C)=O)CC4)n3n2)c1	nt	nt	nt	i	49.9	i	i
CCCC1CCC2(CCCN2CCOC(=S)Nc2cccc(Cl)c2)CC1 (configuration not stated)	nt	nt	nt	i	31.8	i	29.8
CC(C)NC(=O)c1sc2nc3c(c(-c4cccs4)c2c1N)CN(C)CC3	i	i	i	i	39	i	i
COc1cccc(/C=N/N2C(=O)CSC2=S)c1O	i	i	i	i	38.5	i	53.5
CCCN(CCC)C1CC(=O)N(Cc2ccccc2)C1=O (configuration not stated)	i	i	i	i	76	i	24
O=c1oc2c(-c3cccc(F)c3)cc(O)cc2s1	i	i	i	i	36.1	i	i
Cc1ccc(-n2c(SCC(=O)Nc3ccccc3-c3ccccc3)nnc2-c2ccccn2)cc1	nt	nt	nt	i	i	i	nt
C/C(=N\NC(=O)c1c[nH]c2ccccc12)c1ccccn1	i	i	i	i	i	i	nt
Cc1ccc(C(=O)Nc2cccc(C(F)(F)F)c2)cc1NC(=O)c1c[nH]c2cc(C(F)(F)F)ccc2c1=O	i	i	i	i	i	i	nt
Cc1nc2ccc(S(=O)(=O)NCC(=O)NCc3ccc(F)cc3)cc2s1	nt	nt	nt	i	i	i	nt
C/C(N)=C(/C#N)C(=O)CSc1nc2ccc(C)cc2[nH]1	i	i	i	i	26	i	i
NC(=O)NC(=O)CC1S/C(=N/N=C/c2ccccc2)NC1=O (configuration not stated)	i	i	i	i	i	i	nt
COc1cc(/C=N/n2cc(-c3ccccc3)[nH]c2=S)cc(OC)c1O	i	i	i	i	47	i	27
O=C1NC(=O)/C(=C\c2ccc(N3CCOCC3)o2)N1	i	i	i	i	30	i	i
O=S1(=O)CC2c3ccccc3CCN2CN1Cc1ccccc1 (configuration not stated)	nt	nt	nt	i	i	i	nt
O=C(c1ccccc1)N1CC[C@H]2[C@H](CCCN2Cc2cc(F)cc(F)c2)C1	nt	nt	nt	i	i	i	nt
CNC(=S)N(Cc1ccco1)Cc1cc2cc(OC)ccc2[nH]c1=O	i	i	i	i	i	i	nt
